Test results reported in ChEMBL document CHEMBL1122242, “Phenylenebis(oxy)bis[2,2-dimethylpentanoic acid]s: agents that elevate high-density lipoproteins” (1983).

How the values were obtained:
Format in all cases: functional
[1] = species: Rattus norvegicus; experiment: Hypolipidemic effects(plasma cholesterol) in male rats
Method in brief: (§1)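 Male rats, 10 per group, fed 7 days on chow with 10% fat (5.5% added peanut oil), 1.5% cholesterol and 0.1% cholic acid. Oral gavage on days 4-7 in 4% acacia, usually 50 mg/kg daily. Fasted overnight, killed day 8, atrial blood into EDTA. Plasma cholesterol, TG and HDL cholesterol (after MnCl2/heparin precipitation) by Autoanalyzer. % change vs controls, Student's t test.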

[2] = species: Rattus norvegicus; experiment: Hypolipidemic effects(liver weight) in male rats; method in brief: as §1
[3] = test system: Rattus norvegicus; experiment: Hypolipidemic effects (high-density lipoprotein (HDL) cholesterol) in male rats; Compound was screening orally at 50 mg/Kg; method in brief: as §1
[4] = test system: Rattus norvegicus; experiment: Hypolipidemic effects (low-density lipoprotein (LDL) cholesterol) in male rats; Compound was screening orally at 50 mg/Kg; method in brief: as §1
[5] = species: Rattus norvegicus; experiment: Hypolipidemic effects(plasma TG) in male rats; method in brief: as §1

SMILES	Change [1] [%]	Change [2] [%]	Change [3] [%]	Change [4] [%]	Change [5] [%]
COC(=O)C(C)(C)CCCOc1cc(OCCCC(C)(C)C(=O)OC)c(C(C)(C)C)cc1C(C)(C)C	0	0	0	0	0
CC(C)(CCCOc1ccc(OCCCC(C)(C)C(=O)O)c(C(O)c2ccccc2)c1)C(=O)O (configuration not stated)	-17	16	410	-42	27
CC(C)(CCCOc1ccc(S(=O)(=O)CCCC(C)(C)C(=O)O)cc1)C(=O)O	0	9	93	-20	0
COC(=O)C(C)(C)CCCOc1cc(OCCCC(C)(C)C(=O)OC)c(Cl)cc1Cl	0	0	0	0	0
COC(=O)C(C)(C)CCCOc1cccc(OCCCC(C)(C)C(=O)OC)c1NC(C)=O	0	0	0	0	0
CC(C)(CCCOc1ccc(-c2ccc(OCCCC(C)(C)C(=O)O)cc2)cc1)C(=O)O	-30	15	138	–	0
COC(=O)C(C)(C)CCCOc1cc(OCCCC(C)(C)C(=O)OC)cc(-c2ccccc2)c1	-41	13	0	-42	0
COC(=O)C(C)(C)CCCOc1cc(C(C)(C)C)c(OCCCC(C)(C)C(=O)OC)cc1C(C)(C)C	0	0	0	–	-15
COC(=O)C(C)(C)CCCOc1ccc(OCCCC(C)(C)C(=O)OC)c(C#N)c1C#N	0	0	0	0	0
CC(C)(CCCOc1ccc(S(=O)(=O)c2ccc(OCCCC(C)(C)C(=O)O)cc2)cc1)C(=O)O	0	10	26	0	0
COC(=O)c1c(OCCCC(C)(C)C(=O)OC)cccc1OCCCC(C)(C)C(=O)OC	0	0	21	0	0
CC(C)(CCCCOc1ccc(OCCCCC(C)(C)C(=O)O)c(-c2ccccc2)c1)C(=O)O	-49	8	51	-53	0
CC(C)(CCCOc1ccc(Oc2ccc(OCCCC(C)(C)C(=O)O)cc2)cc1)C(=O)O	-35	0	0	-36	0
COC(=O)C(C)(C)CCCOc1ccc(OCCCC(C)(C)C(=O)OC)c(/C=N/N=C(\N)S)c1	0	0	0	0	0
CC(C)(CO)CCCOc1ccc(OCCCC(C)(C)CO)c(-c2ccccc2)c1	37	30	1105	-36	0
CC(C)(CCCOc1cccc(OCCCC(C)(C)C(=O)O)c1)C(=O)O	-52	17	294	–	0
COC(=O)C(C)(C)CCCOc1ccc(Cl)c(OCCCC(C)(C)C(=O)OC)c1	-42	8	37	80	0
C/C=C/c1cc(OCCCC(C)(C)C(=O)OC)ccc1OCCCC(C)(C)C(=O)OC	-39	29	268	-66	-31
CC(C)(CCCOc1ccc(OCCCC(C)(C)C(=O)O)c(-c2ccc(Cl)cc2Cl)c1)C(=O)O	-45	0	64	-54	-20
COC(=O)C(C)(C)CCCOc1ccc(OCCCC(C)(C)C(=O)OC)c(C=O)c1	0	9	217	-20	0
CCC(O)c1cc(OCCCC(C)(C)C(=O)O)ccc1OCCCC(C)(C)C(=O)O (configuration not stated)	0	34	947	-62	0
COC(=O)C(C)(C)CCCOc1ccc(C=O)c(OCCCC(C)(C)C(=O)OC)c1	-18	11	79	-30	0
COC(=O)C(C)(C)CCCOc1ccccc1OCCCC(C)(C)C(=O)OC	-40	0	0	–	-30

SMILES	Change [1] [%]	Change [2] [%]	Change [3] [%]	Change [4] [%]	Change [5] [%]
CC(C)(CCCOc1ccc(OCCCC(C)(C)C(=O)O)c(Sc2ccccc2)c1)C(=O)O	32	14	428	-30	44
CC(C)(CCCOc1ccc(OCCCC(C)(C)C(=O)O)c(-c2ccccc2Cl)c1)C(=O)O	0	23	480	-38	38
COc1ccc(-c2cc(OCCCC(C)(C)C(=O)O)ccc2OCCCC(C)(C)C(=O)O)cc1	-30	0	52	-38	-30
COC(=O)C(C)(C)CCCOc1ccc(C(=O)c2ccc(OCCCC(C)(C)C(=O)OC)cc2)cc1	0	0	0	0	0
COC(=O)C(C)(C)CCCOc1ccc(OCCCC(C)(C)C(=O)OC)c(-c2nnco2)c1	-26	11	31	-33	0
COC(=O)C(C)(C)CCCOc1cccc(OCCCC(C)(C)C(=O)OC)c1C	-37	33	385	–	-15
CC(C)(CCCOc1ccc(OCCCC(C)(C)C(=O)O)c([S+]([O-])c2ccccc2)c1)C(=O)O (configuration not stated)	-27	16	599	-58	-21
CC(C)(CCCOc1ccc(OCCCC(C)(C)C(=O)O)c(S(=O)(=O)c2ccccc2)c1)C(=O)O	-32	10	303	-53	35
CC(C)(CCCOc1ccc(OCCCC(C)(C)C(=O)Oc2ccc(C(C)(C)C)cc2)cc1)C(=O)Oc1ccc(C(C)(C)C)cc1	0	0	0	0	0
COC(=O)C(C)(C)CCCOc1cc(C)c(OCCCC(C)(C)C(=O)OC)cc1C	-30	14	688	-64	27
CCCCCCCCCCCCc1ccc(OCCCC(C)(C)C(=O)O)cc1OCCCC(C)(C)C(=O)O	0	0	0	-12	0
Cc1cc(OCCCC(C)(C)C(=O)O)c(C)c(C)c1OCCCC(C)(C)C(=O)O	-37	21	165	–	42
CC(C)(CCCOc1ccc(OCCCC(C)(C)C(=O)OCc2cccnc2)c(-c2ccccc2)c1)C(=O)OCc1cccnc1	63	19	594	0	0
COC(=O)C(C)(C)CCCOc1cc(C)cc(OCCCC(C)(C)C(=O)OC)c1	-62	18	262	–	-53
CCOC(=O)C(C)(C)CCCOc1ccc(OCCCC(C)(C)C(=O)OCC)c(-c2ccccc2)c1	43	20	536	-18	0
COC(=O)C(C)(C)CCCOc1ccc(C(C)(C)c2ccc(OCCCC(C)(C)C(=O)OC)cc2)cc1	0	0	0	0	0
COC(=O)C(C)(C)CCCOc1ccc(OCCCC(C)(C)C(=O)OC)c(C2CCCCC2)c1	-49	6	35	-54	-24
COC(=O)c1ccc(OCCCC(C)(C)C(=O)OC)cc1OCCCC(C)(C)C(=O)OC	0	0	0	0	0
CC(C)(CCCOc1ccc(Sc2ccc(OCCCC(C)(C)C(=O)O)cc2)cc1)C(=O)O	-35	0	0	–	20
COC(=O)C(C)(C)CCCOc1cccc(OCCCC(C)(C)C(=O)OC)c1[N+](=O)[O-]	-33	5	109	-43	0
COC(=O)C(C)(C)CCCOc1ccc(OCCCC(C)(C)C(=O)OC)c(C(C)=O)c1	0	21	381	-39	20
CC(=O)OCC(C)(C)CCCOc1ccc(OCCCC(C)(C)COC(C)=O)c(-c2ccccc2)c1	0	19	602	-36	0
